The test system of experiment [1] is Rattus norvegicus. Nature of the experiment: In vivo inhibitory activity against cells in reverse passive Arthus reaction (RPAR) assay at dose 25 mg/kg in the pleural cavity of rats. The experiment is classed as functional. In outline: (§1)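 Male rats, five per group, dosed orally 1 h before iv BSA antigen (5 mg). Rabbit anti-BSA IgG (0.5 mg) given intrapleurally 30 min later. At 4 h, pleural exudate volume was measured and neutrophils counted (Coulter) after saline-EDTA lavage. Reported as % reduction in cells and fluid relative to control.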

The subject of experiment [2] is Rattus norvegicus. Nature of the experiment: In vivo inhibitory activity against fluid in reverse passive Arthus reaction (RPAR) assay at dose 25 mg/kg in the pleural cavity of rats. Type of experiment: functional. In a few lines: as §1
In experiment [3] the target is T1, Polyunsaturated fatty acid 5-lipoxygenase (Homo sapiens) (UniProt P09917).
T1 sequence (whole entry): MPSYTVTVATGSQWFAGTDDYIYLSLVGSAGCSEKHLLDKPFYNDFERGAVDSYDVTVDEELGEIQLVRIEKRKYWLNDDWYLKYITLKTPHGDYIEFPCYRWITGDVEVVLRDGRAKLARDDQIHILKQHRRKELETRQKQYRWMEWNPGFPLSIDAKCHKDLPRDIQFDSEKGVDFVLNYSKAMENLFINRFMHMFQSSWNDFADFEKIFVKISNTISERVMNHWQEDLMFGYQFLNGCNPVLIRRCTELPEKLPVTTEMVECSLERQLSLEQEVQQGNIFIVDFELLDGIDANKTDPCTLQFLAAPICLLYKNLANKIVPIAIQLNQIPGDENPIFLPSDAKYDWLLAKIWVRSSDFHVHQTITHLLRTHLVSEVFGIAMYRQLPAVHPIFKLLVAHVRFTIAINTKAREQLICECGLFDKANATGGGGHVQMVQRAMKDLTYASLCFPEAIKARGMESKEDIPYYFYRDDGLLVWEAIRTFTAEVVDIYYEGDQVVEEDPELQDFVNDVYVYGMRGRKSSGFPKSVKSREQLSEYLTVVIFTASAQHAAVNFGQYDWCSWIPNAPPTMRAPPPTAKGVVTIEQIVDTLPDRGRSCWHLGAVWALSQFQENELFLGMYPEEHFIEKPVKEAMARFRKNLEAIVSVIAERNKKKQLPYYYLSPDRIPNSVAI
Nature of the experiment: In vitro inhibitory activity against 5-lipoxygenase in human polymorphonuclear (PMN) cells. The settings on record: concentration not given here. In outline:
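Human PMN neutrophils (2×10^7 cells/mL) in HEPES buffer with 1 mM CaCl2, preincubated 4 min with test compound in DMSO vehicle. Then stimulated with [14C]arachidonic acid plus calcium ionophore A23187 for 5 min and stopped with methanol. 5-HETE was quantitated by HPLC. Reported as % inhibition versus vehicle, tested at 15 μM.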

Experiment [4] has as its system Rattus norvegicus. Description: In vivo effect on prostaglandin and leukotriene mediated production in rat pleural cavity was assessed by the inhibition of LTE4 in 5-lipoxygenase/ cyclooxygenase at dose 25 mg/kg. The experiment is classed as functional. In a few lines:
(§2)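 Rat reversed passive Arthus pleurisy, oral dosing 1 h before challenge. BSA given iv (5 mg), then rabbit anti-BSA IgG intrapleurally 30 min later. At 4 h, exudate was collected into indomethacin/NDGA and its volume recorded. Neutrophils were counted by Coulter counter. TXB2 and LTE4 in ethanol-extracted supernatant were measured by RIA with tritiated recovery spikes. Reported as % inhibition versus control.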

In experiment [5] the test system is Rattus norvegicus. Description: In vivo effect on prostaglandin and leukotriene mediated production in rat pleural cavity was assessed by the inhibition of cell influx in 5-lipoxygenase/ cyclooxygenase at dose 25 mg/kg. Type of experiment: functional. In a few lines:
as §2

Experiment [6] concerns Rattus norvegicus. Nature of the experiment: In vivo effect on prostaglandin and leukotriene mediated production in rat pleural cavity was assessed by the inhibition of fluid volume in 5-lipoxygenase/ cyclooxygenase at dose 25 mg/kg. Type of experiment: functional. The note with it: for inhibition in vivo at 25 mg/kg: Rattus norvegicus, Pleural cavity. In a few lines: as §2

Experiment [7] has as its system Rattus norvegicus. Nature of the experiment: In vivo antiinflammatory activity against edema formation in the noninjected(secondary) paw of the rat (before edema stimulation) at dose 25 mg/kg. The experiment is classed as functional. In outline:
(§3)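 Adjuvant arthritis in rats, prophylactic regimen. Oral dosing began 1 h before challenge and continued for 21 consecutive days. Heat-killed M. tuberculosis in paraffin oil (6 mg/mL), 0.1 mL injected into the left hind paw, with methylcellulose-treated controls. Both hind paw volumes measured by plethysmograph on day 21. Reported as % change relative to control.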

The test system of experiment [8] is Rattus norvegicus. Description: In vivo antiinflammatory activity against edema formation in the injected(primary) paw of the rat(before edema stimulation) at dose 25 mg/kg. The experiment is classed as functional. In outline: as §3
The target of experiment [9] is Cyclooxygenase (Homo sapiens) (UniProt P35354+P23219). Description: In vitro inhibitory activity against Prostaglandin G/H synthase in human platelets. The settings on record: concentration not given here. The arrangement: concentration or dose not given beside the values. In a few lines:
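Human platelets (2×10^5/mL) in HEPES buffer with 0.5 mM EGTA and 1.5 mM CaCl2, incubated 4 min with compound in DMSO vehicle. Then given [14C]arachidonic acid and A23187 ionophore for 5 min and stopped with methanol. HHT was measured by reverse-phase HPLC. Reported as % inhibition of HHT versus vehicle, at 15 μM.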

For experiment [10], the system named is Rattus norvegicus. Nature of the experiment: In vivo effect on prostaglandin and leukotriene mediated production in rat pleural cavity was assessed by the inhibition of TxB2 in 5-lipoxygenase/ cyclooxygenase at dose 25 mg/kg.
The subject of experiment [11] is Rattus norvegicus. Description: In vivo effect on prostaglandin and leukotriene mediated production in rat pleural cavity was assessed by the inhibition of TXB2 in 5-lipoxygenase/ cyclooxygenase at dose 25 mg/kg. The experiment is classed as functional. In a few lines:
as §2

31 molecules from ChEMBL document CHEMBL1125117, “Substituted 1,3-dihydro-2H-pyrrolo[2,3-b]pyridin-2-ones as potential antiinflammatory agents” (1990) can be followed below.

In the case of `CC1(C)C(=O)N(Cc2ccccc2)c2ncccc21`, the inhibition in vivo at 25 mg/kg in [1] and in experiment [2] was 12% in each case. The inhibition (as a rule, the relative decrease from the control value, in per cent) in experiment [3] came out at 2%.

In the case of `CC1(C)C(=O)N(c2cccc(Cl)c2)c2ncccc21`, the inhibition in vivo – broadly, the share of the control response that was lost under treatment – at 25 mg/kg stood at 51% in experiment [1]; 49% in experiment [2]; 59% in [4]; 51% in experiment [5]; 49% in experiment [6]; 31% in experiment [7]. Moreover, at 25 mg/kg the inhibition in vivo in experiment [8] was 0%. Further, the figures for the inhibition in [3] and in experiment [9] were 3% and 0%, respectively. The molecule also displayed a TxB2 inhibition in [10] of 62%.

For the molecule `CN1C(=O)C(C)(C)c2cccnc21`, the inhibition in vivo at 25 mg/kg in [1] was 69%; in experiment [2], 53%; in [11], 17%; in [5], 69%; in [6] it was 53%. The Inhibition – broadly, the drop in the measured response relative to a control, in per cent – in experiment [6] (25 mg/kg) is 53%.

On to `CC1(F)C(=O)N(c2ccccc2)c2ncccc21` (stereo not drawn), for which the inhibition in vivo at 25 mg/kg in experiment [1] was 50%; in [2] it was 35%. The same molecule had an inhibition in experiment [3] of 0%.

On to `CC1(C)C(=O)N(c2ccc(Cl)cc2Cl)c2ncccc21`, for which the results for the inhibition in vivo at 25 mg/kg in experiment [1] and in experiment [2] were 16% and 8%, respectively. Also, in [3], the inhibition stood at 20%.

For `COc1ccc(N2C(=O)C(C)(C)c3cccnc32)cc1`, the inhibition in vivo at 25 mg/kg in experiment [1] turned out to be 63%; in [2], 42%; in experiment [11], 34%; in experiment [5] it was 63%; in [7], 0%; in experiment [8] it was 0%. In experiment [3], the inhibition came to 11%.

Take `CC(C)N1C(=O)C(C)(C)c2cccnc21`: the values for the inhibition in vivo at 25 mg/kg in experiment [1] and in experiment [2] were 34% and 14%, respectively. Further, the inhibition in experiment [3] turned out to be 6%.

Take `CSC1(C)C(=O)N(c2ccccc2)c2ncccc21` (stereo not drawn): the inhibition in vivo at 25 mg/kg turned out to be 34% in experiment [1] and 53% in [2]. The molecule also came in with an inhibition in experiment [3] of 21%.

For `CC1(C)C(=O)N(c2ccccc2Cl)c2ncccc21`, the inhibition in vivo at 25 mg/kg in [1] is 14%; in experiment [2] it was 3%. Besides, the inhibition in [3] was found to be 0%.

As for `CC1(C)C(=O)N(c2ccc(Cl)cc2)c2ncc(Br)cc21`, the inhibition in vivo at 25 mg/kg in [1] was 29%; in experiment [2], 0%. The inhibition in [3] worked out at 34%.

With `CC1(C)C(=O)N(c2cc(Cl)cc(Cl)c2)c2ncccc21`, the inhibition in vivo at 25 mg/kg was 49% in experiment [1] and 33% in experiment [2].

`CC1(C)C(=O)N(c2ccc(Cl)cc2)c2ccccc21`: the inhibition in vivo at 25 mg/kg in experiment [1] and in [2] was 0% in each case.

On to `CSc1ccc(N2C(=O)C(C)(C)c3cccnc32)cc1`, for which the inhibition in vivo at 25 mg/kg in experiment [1] was found to be 29%; in experiment [2] it was 37%. Moreover, the inhibition in experiment [3] stood at 23%.

Turning to `COCCSC1(C)C(=O)N(c2ccccc2)c2ncccc21` (stereo not drawn), the inhibition in vivo at 25 mg/kg came to 26% in experiment [1] and 23% in experiment [2]. In [3], this molecule had an inhibition of 0%.

For the molecule `CC(C)c1ccc(N2C(=O)C(C)(C)c3cccnc32)cc1`, the figures for the inhibition in vivo at 25 mg/kg in experiment [1] and in experiment [2] were 29% and 6%, respectively. In experiment [3], this molecule had an inhibition of 0%.

In the case of `CC1(C)C(=O)N(c2ccc(S(C)(=O)=O)cc2)c2ncccc21`, the inhibition in vivo at 25 mg/kg in experiment [1] worked out at 42%; in [2] it was 0%. The molecule further registered an inhibition in experiment [3] of 13%.

For `CC1(C)C(=O)N(c2ccc(F)cc2F)c2ncccc21`, the inhibition in vivo at 25 mg/kg in experiment [1] amounted to 61%; in [2], 19%. The inhibition in experiment [3] is 7%.

`CC1(C)C(=O)N(c2ccc(Cl)c(Cl)c2)c2ncccc21`: the inhibition in vivo at 25 mg/kg in [1] was 26%; in experiment [2], 25%; in [4], 46%; in experiment [5], 26%; in experiment [6] it was 25%. Further, the inhibition in experiment [3] and in experiment [9] was 0% in each case. Besides, the TxB2 inhibition in experiment [10] amounted to 44%.

With `Cc1c(Cl)cccc1N1C(=O)C(C)(C)c2cccnc21`, the figures for the inhibition in vivo at 25 mg/kg in experiment [1] and in [2] were 14% and 0%, respectively. In addition, the inhibition in [3] is 7%.

As to `CC1(C)C(=O)N(c2cccc(C(F)(F)F)c2)c2ncccc21`, the inhibition in vivo at 25 mg/kg is 35% in experiment [1] and 10% in experiment [2]. For the same molecule, the inhibition in experiment [3] was 34%.

`C[S+]([O-])c1ccc(N2C(=O)C(C)(C)c3cccnc32)cc1` (stereo not drawn): the inhibition in vivo at 25 mg/kg in experiment [1] came out at 39%; in experiment [2] it was 0%. In [3], the inhibition amounted to 11%.

Regarding `CC1(C)C(=S)N(c2ccc(Cl)cc2)c2ncccc21`, the inhibition in vivo at 25 mg/kg in [1] was 41%; in [2] it was 42%. Also, in experiment [3], the inhibition stood at 17%.

In the case of `CCCCC1(C)C(=O)N(c2ccccc2)c2ncccc21` (stereo not drawn), the inhibition in vivo at 25 mg/kg in experiment [1] turned out to be 21%; in [2], 5%. Moreover, the inhibition in [3] is 13%.

Regarding `CC1(C)C(=O)Nc2ncccc21`, the inhibition in vivo at 25 mg/kg came out at 46% in experiment [1] and 38% in experiment [2].

`CC1(C)C(=O)N(Cc2ccc(Cl)cc2)c2ncccc21`: the values for the inhibition in vivo at 25 mg/kg in [1] and in experiment [2] were 6% and 0%, respectively. In experiment [3], the inhibition is 26%.

On to `CC1C(=O)N(c2ccccc2)c2ncccc21` (stereo not drawn), for which the inhibition in vivo at 25 mg/kg came to 29% in experiment [1] and 18% in experiment [2]. Also, the inhibition in [3] amounted to 0%.

As to `CCC1(C)C(=O)N(c2ccccc2)c2ncccc21` (stereo not drawn), the inhibition in vivo at 25 mg/kg in [1] was 36%; in [2] it was 12%. This molecule also returned an inhibition in [3] of 13%.

Take `CC1(C)C(=O)N(c2ccc(Br)cc2)c2ncccc21`: the values for the inhibition in vivo at 25 mg/kg in experiment [1] and in experiment [2] were 46% and 55%, respectively. Besides, in experiment [3], the inhibition was 11%.

Consider `CC1(Cc2ccccc2)C(=O)N(c2ccccc2)c2ncccc21` (stereo not drawn), for which the results for the inhibition in vivo at 25 mg/kg in [1] and in experiment [2] were 9% and 0%, respectively. Moreover, the inhibition in experiment [3] was found to be 17%.

With `CC1(Sc2ccccc2)C(=O)N(c2ccccc2)c2ncccc21` (stereo not drawn), the inhibition in vivo at 25 mg/kg in [1] and in experiment [2] was 0% each time.

Consider `CCC1(CC)C(=O)N(c2ccccc2)c2ncccc21`, for which the inhibition in vivo at 25 mg/kg is 13% in experiment [1] and 0% in [2]. Moreover, the inhibition in experiment [3] was determined as 12%.
